Ins promoter up: MIN6 insulin promoter up-regulation; MIN6 insulin promoter-GFP reporter, high-content imaging; hits give high values; z-score at 5 µM; actives 0.3% (n = 190,000);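 active = z-score above 3 at 5 µM with at least 500 cells counted in the well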
NPY Y2 blocker: NPY-Y2 (human) receptor antagonism | inhibition, % at 2.7 µM | NPY-Y2 expressing cells, antagonist mode | AID 793 | P49146 | actives 0.99% (n = 140,000);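 note: 0% = vehicle with agonist challenge and 100% = reference antagonist with challenge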
Insulin prom inh: TRM-6 insulin promoter activity inhibition. AID 1273. TRM-6 cells (human fetal islet line), insulin promoter-eGFP reporter, imaging; reporter expression induced with tamoxifen. inhibition, % at 2 µM. actives 0.9% (n = 130,000);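 active = inhibition above the mean plus 3 SD, with well images judged a real hit on visual review, cut at about 60% in these data, passing the limit was not always enough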
NPY-Y2 PAM-ag: potentiates or activates human NPY-Y2 receptor | activation, % at 3.6 µM | actives 0.45% (n = 220,000) | P49146 | cells expressing NPY-Y2, potentiator/agonist read-out; in the data active = activation above about 27%;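 note: cells stimulated with NPY near EC25 plus isoproterenol at EC100; 0% = vehicle plus submaximal agonist and 100% = vehicle plus saturating agonist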
NPY-Y1 antag: NPY-Y1 (human) receptor antagonism; P25929; HEK293-CNG Y1 cells, membrane potential fluorescence; NPY at EC95, then isoproterenol; inhibition, % at 3.6 µM; actives 1% (n = 200,000); AID 1040;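 active = inhibition above the campaign mean inhibition of all tested compounds plus 3 SD, cut at about 20% in these data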;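 note: 0% = DMSO wells given NPY plus isoproterenol and 100% = isoproterenol alone without NPY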
Target sequence (P25929 whole entry, looked up): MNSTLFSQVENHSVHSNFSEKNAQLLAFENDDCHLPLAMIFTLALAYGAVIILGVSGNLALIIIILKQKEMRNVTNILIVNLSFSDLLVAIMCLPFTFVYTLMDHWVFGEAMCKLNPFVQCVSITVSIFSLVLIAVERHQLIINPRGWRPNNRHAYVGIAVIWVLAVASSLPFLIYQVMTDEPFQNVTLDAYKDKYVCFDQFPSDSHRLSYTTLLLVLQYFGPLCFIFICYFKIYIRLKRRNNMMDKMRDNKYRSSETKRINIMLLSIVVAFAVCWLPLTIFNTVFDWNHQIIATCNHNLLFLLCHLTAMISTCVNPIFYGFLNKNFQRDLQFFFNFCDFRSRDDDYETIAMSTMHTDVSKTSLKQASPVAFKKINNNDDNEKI
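Material: HEK293 cells with Y1 receptor plus CNG channel; times: compound incubation 1 h at room temperature, readout 45 min post-stimulation; signal: fluorescence, membrane potential probe; read-out basis: fluorescence ratio normalized to % inhibition between controls; benchmarks: full-block control isoproterenol-only wells, zero-block control NPY plus isoproterenol wells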
NPY1 pot ag: potentiates or activates human NPY-Y1 receptor | P25929 | NPY-Y1 expressing cells, potentiator/agonist activation | activation, % at 3.6 µM | actives 0.37% (n = 220,000) | AID 1304; in the data active = activation above about 33%, passing the limit was not always enough;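 note: cells stimulated with NPY at EC10 then isoproterenol at EC100; 0% = low agonist plus stimulus and 100% = saturating agonist plus stimulus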
NPY1 antag conf: human NPY-Y1 antagonism, confirmation | shares compounds with NPY-Y1 antag | HEK293-CNG NPY-Y1, membrane potential fluorescence, cAMP; NPY challenge against isoproterenol-raised cAMP | inhibition, % at 3.6 µM | actives 21% (n = 1,200); in the data active = inhibition above about 20%;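 note: 0% = vehicle with agonist plus stimulus and 100% = stimulus alone without agonist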
NPY2 antag ctr: antagonizes human NPY-Y2, counter-screen to NPY-Y1 antagonists. HEK293 NPY-Y2 CNG membrane potential fluorescence, antagonism; cells given NPY, then isoproterenol. inhibition, % at 3.6 µM. AID 1255. shares compounds with NPY-Y1 antag. actives 28% (n = 1,200);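 note: 0% = DMSO with agonist challenge and 100% = reference antagonist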
The depositor's hits bear a star. Compounds with a hit are over-represented: about 2.5% of the library has one in this group of screens. Cut-off read from the data, not from the text of the source, unless noted: active = inhibition above about 17%; inactive = the rest.

c1ccc(N2CCN(Cc3cn4ccccc4n3)CC2)cc1 was read as Ins promoter up 0.15, NPY-Y2 PAM-ag -1, NPY-Y1 antag 4 and NPY1 pot ag 5.
CC(=O)NC1(c2ccccc2)CCN(c2cc(C)nc(-c3ccccc3)n2)CC1 was read as Ins promoter up -0.45, Insulin prom inh 38, NPY-Y2 PAM-ag -23, NPY-Y1 antag 46*, NPY1 pot ag -11, NPY1 antag conf 34* and NPY2 antag ctr 46*.
For COC(=O)Cc1[nH]c(=S)[nH]c1C(=O)OC the results were Ins promoter up -0.09, NPY-Y2 PAM-ag -11 and NPY1 pot ag 3.
Screening O=c1c2ccccc2nc(-c2ccco2)n1Cc1ccccc1 returned Ins promoter up -0.79, NPY Y2 blocker 4, Insulin prom inh 0, NPY-Y2 PAM-ag 6, NPY-Y1 antag 2 and NPY1 pot ag -2.
COc1cccc(C(C(=O)NC2CCCC2)N(CC2CCCO2)C(=O)Cc2cccs2)c1 (configuration not stated) was read as Ins promoter up -1.2, NPY-Y2 PAM-ag -10, NPY-Y1 antag 26*, NPY1 pot ag 12, NPY1 antag conf 8 and NPY2 antag ctr 8.
`CCCCOc1ccccc1C1CC(=O)NC2=C1C(=O)CCC2` (configuration not stated) gave Ins promoter up 1.2, NPY Y2 blocker 3, Insulin prom inh -45, NPY-Y2 PAM-ag -8, NPY-Y1 antag 44*, NPY1 pot ag -13, NPY1 antag conf 10 and NPY2 antag ctr 21*.
Screening CCc1cccc(CC)c1NC(=O)COC(=O)C1(C)CC1(Cl)Cl (configuration not stated) returned Ins promoter up -1.5, NPY-Y2 PAM-ag -7, NPY-Y1 antag 29*, NPY1 pot ag -4, NPY1 antag conf 11 and NPY2 antag ctr 18*.
Screening COc1ccc(Oc2c(-c3ccc(O)cc3O)n[nH]c2C)cc1 returned Ins promoter up -0.23, NPY Y2 blocker 6, Insulin prom inh -25, NPY-Y2 PAM-ag -6, NPY-Y1 antag 83*, NPY1 pot ag -20, NPY1 antag conf 35* and NPY2 antag ctr 4.
For c1ccc(-c2nc(NCc3cccnc3)c3oc4ccccc4c3n2)cc1 the results were Ins promoter up -0.46, NPY Y2 blocker 1, Insulin prom inh -42, NPY-Y2 PAM-ag -3, NPY-Y1 antag -1 and NPY1 pot ag -20.
Screening COc1cnc(-c2ccccn2)nc1Oc1ccc(Cl)c2ccccc12 returned NPY Y2 blocker 15, NPY-Y2 PAM-ag -61, NPY-Y1 antag 25*, NPY1 pot ag -48, NPY1 antag conf 15 and NPY2 antag ctr 22*.
COc1ccc(CNC(=O)C/C(C)=N/NC(=O)COc2ccc(Br)cc2)cc1 was read as Ins promoter up -0.1, NPY-Y2 PAM-ag -8, NPY-Y1 antag 2 and NPY1 pot ag 8.
Screening O=C(O)c1ccc(-c2nc3ccccc3[nH]2)cc1 returned Ins promoter up -0.17, NPY Y2 blocker 5, NPY-Y2 PAM-ag 2, NPY-Y1 antag 1 and NPY1 pot ag 8.
`Cc1ccc(-c2csc3ncnc(NCCN4CCOCC4)c23)cc1` gave Ins promoter up -1.6, NPY Y2 blocker 4, Insulin prom inh 29, NPY-Y2 PAM-ag 5, NPY-Y1 antag 0 and NPY1 pot ag -16.
Screening CCN(CC)CCSc1nc2ccccc2c(=S)n1-c1ccccc1 returned Ins promoter up -0.43, Insulin prom inh 27, NPY-Y2 PAM-ag -30, NPY-Y1 antag 57*, NPY1 pot ag -50, NPY1 antag conf 20* and NPY2 antag ctr 24*.
O=C(c1ccco1)N1CCN(C(=O)c2ccccc2NS(=O)(=O)c2ccc(F)cc2)CC1 was read as NPY-Y2 PAM-ag -7, NPY-Y1 antag 3 and NPY1 pot ag 3.
Screening COCCNc1nc2nonc2nc1N(C)Cc1cccc2cnccc12 returned Ins promoter up -0.81, Insulin prom inh 20, NPY-Y2 PAM-ag -8, NPY-Y1 antag 27*, NPY1 pot ag 1, NPY1 antag conf 2 and NPY2 antag ctr 1.
Clc1ccc(OCCOCCN2CCc3ccccc3C2)c(Cl)c1 was read as Ins promoter up -0.79, NPY Y2 blocker 10, NPY-Y2 PAM-ag -16, NPY-Y1 antag 25*, NPY1 pot ag -28, NPY1 antag conf 8 and NPY2 antag ctr 8.
Screening CSc1ccc(-c2nc3cnccn3c2Nc2ccc3c(c2)OCO3)cc1 returned NPY Y2 blocker 12, Insulin prom inh -20, NPY-Y2 PAM-ag 17, NPY-Y1 antag 28*, NPY1 pot ag 13, NPY1 antag conf 16 and NPY2 antag ctr 5.
Screening CC(=O)c1sc(N/N=C\c2ccccc2O)nc1C returned NPY-Y2 PAM-ag 6, NPY-Y1 antag -10 and NPY1 pot ag 15.
Screening N=c1n(Cc2ccccc2Cl)c2ccccc2n1CC(O)c1ccco1 (configuration not stated) returned Ins promoter up -1.3, NPY-Y2 PAM-ag -7, NPY-Y1 antag 28*, NPY1 pot ag 6, NPY1 antag conf 15 and NPY2 antag ctr 25*.
For COC(=O)c1c(NC(=O)CN2CCCC(C)C2)c2c(C)cccc2n1C (configuration not stated) the results were Ins promoter up -1.6, NPY Y2 blocker 13, NPY-Y2 PAM-ag -17, NPY-Y1 antag 32*, NPY1 pot ag -16, NPY1 antag conf 6 and NPY2 antag ctr 4.
CCOc1ccccc1NC(=O)CN1C(=O)C(=O)N(Cc2ccco2)C1=O was read as Ins promoter up -0.79, NPY-Y2 PAM-ag 9, NPY-Y1 antag 3 and NPY1 pot ag 0.
Screening O=C(N/N=C/c1ccc(Br)s1)c1c[nH]c2ccccc12 returned Ins promoter up 0.06, NPY Y2 blocker 3, NPY-Y2 PAM-ag -6, NPY-Y1 antag 20*, NPY1 pot ag 8, NPY1 antag conf 0 and NPY2 antag ctr 0.
Cc1cc(C)c2c(=O)c(C#N)coc2c1 was read as Ins promoter up 0.14, NPY-Y2 PAM-ag 0 and NPY1 pot ag 24.
`CC(NC(=O)COC(=O)CCNC(=O)c1ccco1)C12CC3CC(CC(C3)C1)C2` (configuration not stated) gave Ins promoter up -0.81, NPY Y2 blocker 4, NPY-Y2 PAM-ag -25, NPY-Y1 antag 20*, NPY1 pot ag -31, NPY1 antag conf 22* and NPY2 antag ctr 27*.
`O=C(NNc1ccc(Cl)cc1)c1c(F)cccc1Cl` gave Ins promoter up -0.56, NPY-Y2 PAM-ag 19 and NPY1 pot ag 5.

Screens from PubChem.
